Bioassay records (PubChem)
In the library only some 1.1% were active in any assay of this set; here they are far more common.
GSK3 alpha inh: human GSK-3 alpha kinase inhibition | ADP-Glo luminescence, 60 min | inhibition, % at 10 µM | AID 2650 | 0.1% of 320,000 active | P49840;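 active = more than half of replicates show inhibition above 20%; inconclusive = some but at most half of replicates above 20% inhibition; inactive = no replicate shows inhibition above 20%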;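 note: GST-tagged GSK-3 alpha with peptide substrate and 25 µM ATP; 0% = DMSO neutral wells and 100% = GW8510 positive control wells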
SR-BI DiI inh: mouse SR-BI HDL lipid transfer inhibition | Q61009 | ldlA[mSR-BI] CHO cells, DiI-HDL uptake fluorescence, 3 h | AID 488896 | 0.96% of 320,000 active | inhibition, % at 12.5 µM;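 active = mean replicate inhibition of at least 70% and a set share of replicates each scoring 70 or more; inconclusive = meets just one of the two criteria; inactive = fails both criteria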;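 note: 0% = median of neutral control wells and 100% = median of positive control wells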
GSK3B inh: blocks human GSK3beta kinase activity; activity score (negative = inhibition), % at 10 µM; 0.038% of 300,000 active; GST-GSK3beta kinase, ADP-Glo luminescence, 60 min; active compounds read low; P49841;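 active = more than half of replicate wells score below -50%, meaning over 50% inhibition versus plate controls; inconclusive = some replicates but at most half score below -50%; inactive = no replicate scores below -50%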;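 note: 0% = median DMSO wells and -100% = median GW8510 positive control wells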
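Test system: GST-tagged human GSK3beta kinase, cell-free; evaluation: activity score scaled between in-plate DMSO and GW8510 controls; measured by: ADP-Glo luminescence; incubation: 60 min reaction, RT; benchmarks: DMSO and 20 µM GW8510; reagent: peptide substrate plus 25 µM ATP (final); medium: Tris/MgCl2 kinase buffer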
CDK5 inh: CDK5/p35 (human) kinase inhibition. Recombinant CDK5/p35, ADP-Glo luminescence, 60 min. inhibition, % at 10 µM. 0.01% of 330,000 active. AID 488839;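 active = highest replicate inhibition of at least 50% and at least 75% of replicates reaching 50%; inconclusive = only one of the two criteria met; inactive = both criteria failed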;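 note: plate controls were DMSO neutral control for no effect and GW8510 at 10 µM for full effect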
Target sequence (Q00535 whole entry, looked up): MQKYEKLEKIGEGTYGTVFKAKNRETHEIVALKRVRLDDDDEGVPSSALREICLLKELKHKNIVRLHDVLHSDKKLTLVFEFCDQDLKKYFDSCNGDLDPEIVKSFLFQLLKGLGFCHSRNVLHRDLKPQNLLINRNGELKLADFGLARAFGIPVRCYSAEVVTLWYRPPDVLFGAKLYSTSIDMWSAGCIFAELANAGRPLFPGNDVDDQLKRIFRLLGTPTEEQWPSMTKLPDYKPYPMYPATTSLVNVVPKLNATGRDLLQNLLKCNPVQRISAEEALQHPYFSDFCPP
Target sequence (Q15078 whole entry, looked up): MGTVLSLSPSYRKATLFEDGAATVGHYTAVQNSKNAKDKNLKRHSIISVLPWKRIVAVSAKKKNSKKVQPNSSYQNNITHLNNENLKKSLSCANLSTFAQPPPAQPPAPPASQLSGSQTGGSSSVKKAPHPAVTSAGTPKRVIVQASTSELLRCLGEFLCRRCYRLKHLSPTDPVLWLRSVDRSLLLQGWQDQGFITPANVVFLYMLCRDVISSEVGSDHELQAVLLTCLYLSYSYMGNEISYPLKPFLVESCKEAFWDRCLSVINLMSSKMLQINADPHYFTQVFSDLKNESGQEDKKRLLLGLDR
SR-BI uptake up: activators of SR-BI mediated HDL lipid uptake; CHO ldlA[mSR-BI] cells, DiI-HDL uptake fluorescence, 3 h; 100 = double the neutral-control signal; activation, % at 12.5 µM; 0.096% of 320,000 active;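 active = mean replicate activation of at least 60% and every replicate at or above 60%; inconclusive = mean or all-replicate condition met, but not both; inactive = mean below 60% and not all replicates reaching 60%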;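 note: 0% = median plate neutral-control signal and 100% = twice that signal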
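Material: SR-BI-overexpressing, LDLR-lacking CHO cells; schedule: compound exposure 3 h, 37 °C; reagent: DiI-labelled HDL at 10 µg/mL final; technique: bottom-read fluorescence, 550/595 nm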
DiI quencher: DiI fluorescence quenching in cell-free counter-screen | shares compounds with SR-BI DiI inh | cell-free DiI-HDL fluorescence quenching, 30 min | AC50, µM (highest dose often 35 µM), without a hit: at the highest dose activity change, negative = quenching | 20% of 470 active | AID 540326;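 active = quenching, a falling signal, with AC50 below a set limit tied to the top valid dose, actives reach about 32 µM in these data; inconclusive = no clear call, values can overlap the other calls; inactive = rising signal, and the rest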
Active calls of the source: *; ? = inconclusive; nt = no result shown.

SMILES	GSK3 alpha inh	SR-BI DiI inh	GSK3B inh	CDK5 inh	SR-BI uptake up	others
Cc1cc2c(s1)NC(=O)CN=C2c1cccs1	54*	-2	-23	1	2
O=c1cccc2n1CC1CC2CN(S(=O)(=O)c2cc(Cl)ccc2Cl)C1 (configuration not stated)	1	-16	-2	-1	16	DiI quencher=-3%
COc1ccc(-n2c(O)c(C(C)=NCCCn3ccnc3)c(=O)[nH]c2=O)cc1	54*	-3	1	1	3
OC1(c2ccc(F)cc2)CCNC1 (configuration not stated)	-8	-34	-4	1	34
CNC1(c2ccc(F)cc2)CCCCC1	nt	?	nt	1	-72	DiI quencher=-3%
CC12C=CC(=O)C=C1CC(O)C1C2CCC2(C)C1CCC2(C)O (configuration not stated)	nt	-10	nt	1	10
O=C1CN=C(c2cccs2)c2c(sc3c2CCCC3)N1	82*	48	-59*	1	-48
O=C1CN=C(c2ccccc2)c2c(sc3c2CCCC3)N1	56*	53	-27	-1	-53
Cc1ccccc1C1=NCC(=O)N(CC(=O)NCc2ccco2)c2sc3c(c21)CCCC3	0	68	nt	-1	-68
C[CH2][Hg][S]c1ccccc1C(=O)O	-1	106*	nt	2	-106
COc1ccc(S(=O)(=O)N2Cc3cnnn3-c3ccccc3C2C#N)cc1 (configuration not stated)	nt	-10	nt	0	10
CCN(CC)C(=O)c1ccc(NC(=O)c2ccc3c(c2)NC(=O)CS3)cc1	-7	72*	nt	6	-72
N#Cc1ccc(Nc2nc(-c3ccc(O)cc3O)cs2)cc1C(F)(F)F	11	103*	nt	1	-103	DiI quencher=4.3µM*
N#CC1C(C#N)C2CCC1C1C2N1c1ccccc1 (configuration not stated)	nt	-24	nt	-2	24
Cc1ccc2c(c1)C(c1ccccc1)=NCC(=O)N2	27	-11	-2	-3	11
